Measured values from different studies.
Compare with care: the assays were run in different laboratories.
Target: Serine/threonine-protein kinase ULK2 (ULK2, Homo sapiens, UniProt Q8IYT8)

CN1CC(Oc2cnc(C#N)cc2-c2ccn3nc(NC(=O)C4CC4)cc3c2)C1  inhibition (enzyme activity; inhibitor; 1 µM): 8%
COc1cc(-c2cn(C3CCc4ccccc4N(CC(F)(F)F)C3=O)nn2)ccc1-n1ccc(C)n1 (stereo not shown)  remaining binding (cell-free assay; competition with immobilised ligand; 1 µM): 88%
Nc1ncnc2occ(-c3ccc(NC(=O)Nc4cc(C(F)(F)F)ccc4F)cc3)c12  remaining signal (cell-free assay; inhibitor; 20 µM): 8.8%
COc1cc(Nc2cnc(C#N)c(O[C@H](C)CN(C)C)n2)ncc1-c1cnn(C)c1  remaining activity (enzyme activity; inhibitor; radiometric; 1 µM): 42%
CS(=O)(=O)CCNCc1ccc(-c2ccc3ncnc(Nc4ccc(OCc5cccc(F)c5)c(Cl)c4)c3c2)o1  remaining signal (cell-free assay; 0.5 µM): 104%
C[C@@H](c1cccc(C#N)c1)n1cc(Cl)cc(C(N)=O)c1=N  remaining binding (cell-free assay; competition with immobilised ligand; 1 µM): 89%
CCCS(=O)(=O)Nc1ccc(F)c(C(=O)c2c[nH]c3ncc(-c4ccc(Cl)cc4)cc23)c1F  inhibition (enzyme activity; inhibitor; 1 µM): < 10%
Cc1ccc(C(=O)NCc2ccsc2)cc1C#Cc1cn(C(C)C)c2ncnc(N)c12  activity vs control (enzyme activity; inhibitor; 1 µM): 92%
N#CCCc1ccc2c(c1)-c1[nH]c3ccc([N+](=O)[O-])cc3c1CC(=O)N2  remaining signal (cell-free assay; 0.5 µM): 73.1%
CS(=O)(=O)Nc1cccc(-c2csc(NC(=O)CSc3nc4nccnc4c(=O)n3CCc3ccccc3)n2)c1  inhibition (enzyme activity; inhibitor; 10 µM): -2%
COc1cc(/C=C/C(=O)CC(=O)/C=C/c2ccc(O)c(OC)c2)ccc1O  activity vs control (enzyme activity; inhibitor; 1 µM): 105%
CNC(=O)Nc1ccc2c(c1)[C@@]1(CC2)OC(=O)N(CC(=O)N(Cc2ccc(F)cc2)[C@@H](C)C(F)(F)F)C1=O  remaining binding (cell-free assay; competition with immobilised ligand; 1 µM): 100%
O=C1NC(=O)c2cc(Nc3ccc(F)cc3)c(Nc3ccc(F)cc3)cc21  remaining signal (cell-free assay; 0.5 µM): 84.7%
Cc1ccc(NC(=O)c2ccc(C)c(C(F)(F)F)c2)cc1C#Cc1nn(C2CCC(O)CC2)c2ncnc(N)c12 (stereo not shown)  remaining signal (cell-free assay; 10 µM): 100%
Cc1nc(C2CCN(C(=O)c3ccc(OC(F)(F)F)cc3N)CC2)c2ncc(N3CCN(C)CC3)cc2n1  remaining binding (cell-free assay; competition with immobilised ligand; 1 µM): 100%
C=CC(=O)Nc1cc(Nc2nccc(Nc3cc(Cl)c(F)cc3C(C)(C)O)n2)c(OC)cc1N1CC[C@@H](N(C)C)C1  inhibition (enzyme activity; inhibitor; 1 µM): -2%
C[C@@]1(Cc2ccc(C#N)cc2)C(=O)N(c2cc(Cl)cc(Cl)c2)c2ncc(C(=O)NC3(c4nc(C5CCC5)no4)CC3)n21  remaining binding (cell-free assay; competition with immobilised ligand; 1 µM): 100%
FC(F)(F)Oc1cccc(-c2cnc3ccc(-c4ccncc4)nn23)c1  activity vs control (enzyme activity; inhibitor; radiometric; 5 µM): 95%
Nc1c(C(=O)NCc2ccc(C(=O)NCCCC3CCCCC3)cc2)cnn1-c1ccccc1  remaining binding (cell-free assay; competition with immobilised ligand; 0.1 µM): 100%
O=C(Nc1cnn(-c2csc(C(=O)NC3COC3)c2)c1)Nc1c(F)cccc1Cl  remaining activity (enzyme activity; inhibitor; 5 µM): 105%
O=C(NCc1ncc(C(F)(F)F)cc1Cl)c1ccc2c(c1)C1(CCS(=O)(=O)CC1)[C@H](C1CC1)N2S(=O)(=O)c1ccc(F)cc1  remaining binding (cell-free assay; competition with immobilised ligand; 1 µM): 58%
CCN1CCN(Cc2ccc(NC(=O)c3ccc(C)c(Oc4ccnc5[nH]ccc45)c3)cc2C(F)(F)F)CC1  inhibition (target engagement in cells; inhibitor; chemoproteomics; Huh-7; 10 µM): -13.4%
